Converted amounts (≈) assume the structure as drawn.
Key:
[1] = target: T1, Glucose-dependent insulinotropic receptor (Homo sapiens) (UniProt Q8TDV5); assay: Intrinsic activity at human GPR119 expressed in HEK293 cells assessed as intracellular cAMP accumulation after 30 mins by HTRF assay relative to oleoylethanolamide; type: functional, cell-based
T1 sequence (whole entry): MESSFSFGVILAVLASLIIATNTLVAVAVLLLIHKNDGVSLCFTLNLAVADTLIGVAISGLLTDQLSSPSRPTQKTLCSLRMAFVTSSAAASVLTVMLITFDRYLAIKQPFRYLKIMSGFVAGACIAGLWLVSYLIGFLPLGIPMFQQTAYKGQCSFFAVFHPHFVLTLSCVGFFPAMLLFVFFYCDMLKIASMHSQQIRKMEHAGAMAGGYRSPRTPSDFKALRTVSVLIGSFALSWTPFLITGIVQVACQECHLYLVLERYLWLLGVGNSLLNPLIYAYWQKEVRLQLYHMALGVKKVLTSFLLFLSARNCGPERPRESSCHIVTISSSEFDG
In short: (§1)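 Anti-cAMP cryptate in lysis buffer was then added for 3 h at room temperature in the dark, and cAMP was read by HTRF. EC50 is the concentration giving 50% of the maximal OEA response; intrinsic activity is expressed as % of OEA (100%).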

[2] = Solubility of the compound in Japanese pharmacopoeia first fluid at pH 1.2; type: physicochemical
In short: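 Solubility was measured in Japanese Pharmacopoeia 1st fluid for dissolution testing, adjusted to pH 1.2.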

[3] = target: T2, Glucose-dependent insulinotropic receptor (Homo sapiens, UniProt Q8TDV5); assay: Agonist activity at human GPR119 expressed in HEK293 cells assessed as intracellular cAMP accumulation after 30 mins by HTRF assay; type: functional, cell-based; in short: as §1
T2 sequence (Q8TDV5 whole entry): T1 sequence (whole entry)

[4] = Solubility of the compound in FeSSIF; type: physicochemical
[5] = Metabolic stability in human liver microsomes assessed as parent compound remaining at 5 uM after 1 hr; type: ADME, Microsome; details: read-out: Stability
In short: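 Compound (5 μM) was incubated with human liver microsomes ([…]) for 1 h. Percent of compound remaining was reported.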

[6] = Metabolic stability in rat liver microsomes assessed as parent compound remaining at 5 uM after 1 hr; type: ADME, Microsome; details: read-out: Stability
In short: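 Compound (5 μM) was incubated with rat liver microsomes ([…]) for 1 h. Percent of compound remaining was reported.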

Intrinsic activity [1]	solubility [2]	EC50 [3]	solubility [4]	remaining at 1 h, 5 µM [5]	remaining at 1 h, 5 µM [6]	SMILES
92%	4.4 µM (≈ 1.96 µg/mL)	139 nM	8.6 µM (≈ 3.83 µg/mL)			Cc1c(Nc2ccc(S(C)(=O)=O)cc2)ncnc1O[C@H]1CC[C@]2(CC1)COC(C)(C)C2
128%	> 475 µM	45 nM	49.8 µM (≈ 23.7 µg/mL)	91%	93%	Cc1c(Nc2ccc(S(C)(=O)=O)cc2F)ncnc1N(C)[C@H]1CC[C@]2(CC1)COC(C)(C)C2
38%	2.8 µM (≈ 1.32 µg/mL)	> 1000 nM	25.5 µM (≈ 12 µg/mL)			Cc1c(O[C@H]2CC[C@]3(CC2)COC(C)(C)C3)ncnc1N1CCc2cc(S(C)(=O)=O)ccc21
109%		89 nM				CC(O[C@H]1CC[C@]2(CC1)COC(C)(C)C2)c1nc(-c2ccc(S(C)(=O)=O)c(F)c2)no1 (some centres undefined)
62%	< 0.5 µM	59 nM	33.4 µM (≈ 15.5 µg/mL)			Cc1c(Oc2ccc(S(C)(=O)=O)cc2F)ncnc1O[C@H]1CC[C@]2(CC1)COC(C)(C)C2
91%	5.3 µM (≈ 2.46 µg/mL)	13 nM	15.8 µM (≈ 7.32 µg/mL)			Cc1c(Nc2ccc(S(C)(=O)=O)cc2F)ncnc1O[C@H]1CC[C@]2(CC1)COC(C)(C)C2
17%	13 µM (≈ 6.21 µg/mL)	> 1000 nM	42.5 µM (≈ 20.3 µg/mL)			Cc1c(O[C@H]2CC[C@]3(CC2)COC(C)(C)C3)ncnc1N(C)c1ccc(S(C)(=O)=O)cc1F
79%		85 nM				CC1(C)C[C@]2(CC[C@H](c3nc(COc4ccc(-n5cnnn5)cc4)cs3)CC2)CO1
118%	> 475 µM	39 nM	75.3 µM (≈ 36.8 µg/mL)	99%	94%	CN(c1ncnc2c1CCN2c1ccc(S(C)(=O)=O)cc1F)[C@H]1CC[C@]2(CC1)COC(C)(C)C2
90%	18.9 µM (≈ 8.99 µg/mL)	5 nM	15.2 µM (≈ 7.23 µg/mL)			CC1(C)C[C@]2(CC[C@H](Oc3ncnc4c3CCN4c3ccc(S(C)(=O)=O)cc3F)CC2)CO1
61%	0.7 µM (≈ 0.344 µg/mL)	98 nM	4.3 µM (≈ 2.11 µg/mL)			CC(C)c1c(Nc2ccc(S(C)(=O)=O)cc2F)ncnc1O[C@H]1CC[C@]2(CC1)COC(C)(C)C2
108%	418 µM (≈ 197 µg/mL)	16 nM	24.3 µM (≈ 11.4 µg/mL)	89%	80%	CN(c1cc(N2CCc3cc(S(C)(=O)=O)ccc32)ncn1)[C@H]1CC[C@]2(CC1)COC(C)(C)C2
87%	7 µM (≈ 3.2 µg/mL)	15 nM	19.8 µM (≈ 9.06 µg/mL)			CC1(C)C[C@]2(CC[C@H](Oc3cc(N4CCc5cc(S(C)(=O)=O)ccc54)ncn3)CC2)CO1
82%	4.6 µM (≈ 2.2 µg/mL)	42 nM	67.5 µM (≈ 32.2 µg/mL)			CCc1c(Nc2ccc(S(C)(=O)=O)cc2F)ncnc1O[C@H]1CC[C@]2(CC1)COC(C)(C)C2
101%	128 µM (≈ 58.7 µg/mL)	33 nM	65.2 µM (≈ 29.8 µg/mL)	77%	44%	Cc1c(Nc2ccc(C(=O)N(C)C)cc2F)ncnc1O[C@H]1CC[C@]2(CC1)COC(C)(C)C2
